According to ChEMBL document CHEMBL5338759, “N-Phenyl-1-(phenylsulfonyl)-1H-1,2,4-triazol-3-amine as a New Class of HIV-1 Non-nucleoside Reverse Transcriptase Inhibitor” (J Med Chem, 2023):

Legend:
[1] = Subacute toxicity in BALB/c mouse assessed as reduction in aminotransferases level at 25 to 250 mg/kg, IG measured daily for 30 days; assay type: organism-based; conditions: in vivo, po, 720 h, dose 25-250 mg/kg, time 30 day
How it was run: (§1)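 Dosing was daily intragastric 25 or 250 mg/kg in 1% starch gel (0.2 ml/20 g) for 30 days in male Balb/C mice, 17 per group, with starch gel controls. After the final dose, mice were fasted for 2 h with water available, then bled. Serum was clotted for 30 min at room temperature and centrifuged at 3500 rpm. Total protein, urea, creatinine, AST, ALT and alkaline phosphatase were assayed and compared by Mann-Whitney with Holm-Šídák, p < 0.05.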

[2] = Selectivity ratio of IC50 for antiviral activity against wild type HIV1 IIIB infected in human TZM-bl cells to IC50 for antiviral activity against HIV1 harboring K103N mutant infected in human TZM-bl cells; assay type: toxicity, cell-based; conditions: human immunodeficiency virus 1
How it was run: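 TZM-bl cells (2x10⁵/mL) with 15 µg/mL DEAE-dextran were infected with HIV-1 IIIB, A17 (K103N/Y181C) IIIB variant, or NL4-3-based NNRTI-resistant mutants. Compound was present at 0.05–500 nM (DMSO held constant, 0.005% or 0.05%) for 48 hr at 37°C, 5% CO₂.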

[3] = Subacute toxicity in BALB/c mouse assessed as pathological change in heart at 25 to 250 mg/kg, IG measured daily for 30 days by H and E staining based histological analysis; assay type: organism-based; conditions: in vivo, po, 720 h, dose 25-250 mg/kg, time 30 day
How it was run: (§2)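 Male Balb/C mice (17 per group) received 25 or 250 mg/kg intragastrically in 1% starch gel once daily for 30 days, against starch gel controls. Internal organs were examined macroscopically after the study. Sections were paraffin-embedded and stained with hematoxylin and eosin.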

[4] = AUC (0 to infinity) in BALB/c mouse plasma at 250 mg/kg, IG measured at 0.5 to 24 hrs by HPLC-MS analysis; assay type: ADME, organism-based; design: time 0.5-24 hrs, dose 250 mg/kg, route ig; conditions: in vivo, po
How it was run: (§3)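 Mice averaging 20 g (24 animals) were fasted 1 h before and 1 h after dosing. They received 250 mg/kg as 0.5 ml suspension in 1% CMC, 0.05% Tween 80 by intragastric intubation. Blood and brain were taken after decapitation at 0.5, 1, 2, 3, 5, 8 and 24 h (3 per time point). Plasma was frozen at -20°C and brain at -120 °C. Quantification was by UPLC-HRMS (ESI+, EIC m/z 476.0691) against plasma-matrix standards. Parameters were derived by noncompartmental analysis; LLOQ 5 ng/ml, with values below it set to 2.5.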

[5] = AUC (0 to 24 hrs) in BALB/c mouse plasma at 250 mg/kg, IG measured at 0.5 to 24 hrs by HPLC-MS analysis; assay type: ADME, organism-based; design: time upper 24 hrs, time lower 0.5 hrs, dose 250 mg/kg, route ig; conditions: po; how it was run: as §3
[6] = tested on: Human immunodeficiency virus 1; assay: Antiviral activity against HIV1 harboring Y181C mutant infected in human TZM-bl cells; assay type: functional, organism-based; conditions: Human immunodeficiency virus 1, TZM-bl
How it was run: (§4)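 TZM-bl cells (2x10⁵/mL) were infected with mutant virus in the presence of 15 µg/mL DEAE-dextran. A17 (IIIB variant) was grown in H9 cells; the other mutants were NL4-3-based plasmids transfected into 293T cells, then expanded in H9 cells. Compounds were tested at 0.05–500 nM (DMSO constant within an assay) for 48 hr at 37°C. Read-out was luciferase RLU from lysed cells, with at least 6 replicates over multiple days.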

[7] = Acute toxicity in BALB/c mouse at 2000 mg/kg, IG measured for 14 days; assay type: organism-based; conditions: in vivo, po, 336 h, time 14 day
How it was run: (§5)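 Male Balb/C mice, 5–6 weeks old and 19–21 g, were deprived of food and water for 1.5–2 h. They were given a single intragastric 2000 mg/kg dose at 0.5 ml/20 g, prepared just before use. Controls received 0.5 ml of 1% starch gel intragastrically. There were 5 mice per group, observed for 14 days for condition and weight; weight was compared by Šídák's multiple comparisons test.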

[8] = biological target: Voltage-gated inwardly rectifying potassium channel KCNH2 (Homo sapiens, UniProt Q12809); assay: Inhibition of hERG by fluorescence polarization assay; assay type: toxicity
Voltage-gated inwardly rectifying potassium channel KCNH2, sequence (Q12809 whole entry): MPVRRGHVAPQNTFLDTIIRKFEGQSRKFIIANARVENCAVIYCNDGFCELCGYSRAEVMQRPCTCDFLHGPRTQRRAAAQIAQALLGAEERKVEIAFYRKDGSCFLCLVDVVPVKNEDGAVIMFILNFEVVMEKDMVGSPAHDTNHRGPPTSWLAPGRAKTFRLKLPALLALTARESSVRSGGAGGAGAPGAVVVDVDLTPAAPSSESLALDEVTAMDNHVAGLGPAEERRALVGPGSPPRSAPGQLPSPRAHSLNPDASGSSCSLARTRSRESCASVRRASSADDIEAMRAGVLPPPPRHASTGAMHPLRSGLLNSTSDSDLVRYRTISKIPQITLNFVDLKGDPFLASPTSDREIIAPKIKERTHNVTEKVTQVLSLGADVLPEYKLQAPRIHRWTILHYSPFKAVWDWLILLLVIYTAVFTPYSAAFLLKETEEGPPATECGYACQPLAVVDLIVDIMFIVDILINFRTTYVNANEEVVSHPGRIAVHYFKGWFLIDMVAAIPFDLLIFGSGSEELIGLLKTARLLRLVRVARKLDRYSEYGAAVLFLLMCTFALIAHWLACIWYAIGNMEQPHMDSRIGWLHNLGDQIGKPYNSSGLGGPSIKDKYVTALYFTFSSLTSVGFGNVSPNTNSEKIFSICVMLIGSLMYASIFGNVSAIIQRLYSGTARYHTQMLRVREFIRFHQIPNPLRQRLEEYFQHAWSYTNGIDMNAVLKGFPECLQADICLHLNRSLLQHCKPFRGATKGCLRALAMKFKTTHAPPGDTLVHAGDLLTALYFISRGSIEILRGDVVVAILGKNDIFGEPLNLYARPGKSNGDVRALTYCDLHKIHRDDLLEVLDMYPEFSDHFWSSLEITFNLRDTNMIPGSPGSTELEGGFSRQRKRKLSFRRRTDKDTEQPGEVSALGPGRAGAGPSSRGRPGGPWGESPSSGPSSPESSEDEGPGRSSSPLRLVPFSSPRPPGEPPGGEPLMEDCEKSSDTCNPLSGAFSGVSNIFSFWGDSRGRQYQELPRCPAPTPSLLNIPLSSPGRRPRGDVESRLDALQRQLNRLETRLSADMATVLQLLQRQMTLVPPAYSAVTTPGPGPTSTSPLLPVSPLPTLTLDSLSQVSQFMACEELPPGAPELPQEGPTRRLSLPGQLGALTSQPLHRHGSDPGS

[9] = Subacute toxicity in BALB/c mouse assessed as reduction in reticulocytes count at 25 to 250 mg/kg, IG measured daily for 30 days; assay type: organism-based; conditions: in vivo, po, 720 h, dose 25-250 mg/kg, time 30 day
[10] = Subacute toxicity in BALB/c mouse assessed as effect on lung weight at 25 to 250 mg/kg, IG measured daily for 30 days; assay type: organism-based; conditions: in vivo, po, 720 h, dose 25-250 mg/kg, time 30 day
[11] = AUC (0 to 24 hrs) in BALB/c mouse brain at 250 mg/kg, IG measured at 0.5 to 24 hrs by HPLC-MS analysis; assay type: ADME, organism-based; design: dose 250 mg/kg, time 0.5-24 hrs, route ig; conditions: po; how it was run: as §3
[12] = Subacute toxicity in BALB/c mouse assessed as effect on adrenal gland weight at 25 to 250 mg/kg, IG measured daily for 30 days; assay type: organism-based; conditions: in vivo, po, 720 h, dose 25-250 mg/kg, time 30 day
[13] = Subacute toxicity in BALB/c mouse assessed as effect on kidney weight at 25 to 250 mg/kg, IG measured daily for 30 days; assay type: organism-based; conditions: in vivo, po, 720 h, dose 25-250 mg/kg, time 30 day
[14] = Subacute toxicity in BALB/c mouse assessed as reduction in hemoglobin level at 25 to 250 mg/kg, IG measured daily for 30 days; assay type: organism-based; conditions: in vivo, po, 720 h, dose 25-250 mg/kg, time 30 day
[15] = tested on: Human immunodeficiency virus 1; assay: Antiviral activity against HIV1 harboring K103N mutant infected in human TZM-bl cells; assay type: functional, organism-based; conditions: Human immunodeficiency virus 1, TZM-bl; how it was run: as §4
[16] = tested on: Human immunodeficiency virus 1; assay: Antiviral activity against HIV1 harboring L100I/K103N double mutant infected in human TZM-bl cells; assay type: functional, organism-based; conditions: Human immunodeficiency virus 1, TZM-bl
[17] = tested on: Human immunodeficiency virus 1; assay: Antiviral activity against wild type HIV1 IIIB infected in human TZM-bl cells; assay type: functional, organism-based; conditions: Human immunodeficiency virus 1, IIIB
How it was run: (§6)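 TZM-bl cells (2x10⁵/mL) infected with HIV-1 IIIB grown in H9 cells, with 15 µg/mL DEAE-dextran; serial dilutions from 10 mM DMSO stocks, DMSO held constant (0.005% or 0.05%); 37°C, 5% CO₂, 48 hr; cells lysed, luciferase RLU read.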

[18] = tested on: Human immunodeficiency virus; assay: Antiviral activity against wild type HIV IIIB infected in human TZM-bl cells; assay type: functional, organism-based; conditions: Human immunodeficiency virus 1, IIIB; how it was run: as §6
[19] = AUC (0 to infinity) in BALB/c mouse brain at 250 mg/kg, IG measured at 0.5 to 24 hrs by HPLC-MS analysis; assay type: ADME, organism-based; design: time upper 24 hrs, time lower 0.5 hrs, dose 250 mg/kg, route ig; conditions: po; how it was run: as §3
[20] = Subacute toxicity in BALB/c mouse assessed as reduction in total protein level at 25 to 250 mg/kg, IG measured daily for 30 days; assay type: organism-based; conditions: in vivo, po, 720 h, dose 25-250 mg/kg, time 30 day; how it was run: as §1
[21] = Subacute toxicity in BALB/c mouse assessed as pathological change in spleen at 25 to 250 mg/kg, IG measured daily for 30 days by H and E staining based histological analysis; assay type: organism-based; conditions: in vivo, po, 720 h, dose 25-250 mg/kg, time 30 day; how it was run: as §2
[22] = Acute toxicity in BALB/c mouse assessed as body weight gain at 2000 mg/kg, IG measured for 14 days; assay type: organism-based; conditions: in vivo, po, 336 h, time 14 day; how it was run: as §5
[23] = Subacute toxicity in BALB/c mouse assessed as pathological change in intestine at 25 to 250 mg/kg, IG measured daily for 30 days by H and E staining based histological analysis; assay type: organism-based; conditions: in vivo, po, 720 h, dose 25-250 mg/kg, time 30 day; how it was run: as §2
[24] = Subacute toxicity in BALB/c mouse assessed as reduction in hematocrit level at 25 to 250 mg/kg, IG measured daily for 30 days; assay type: organism-based; conditions: in vivo, po, 720 h, dose 25-250 mg/kg, time 30 day
[25] = tested on: Human immunodeficiency virus 1; assay: Antiviral activity against HIV1 harboring A17 mutant infected in human TZM-bl cells; assay type: functional, organism-based; conditions: Human immunodeficiency virus 1, TZM-bl; how it was run: as §4

## N#C/C=C/c1ccc2c(S(=O)(=O)n3nc(Nc4ccc(C#N)c(Cl)c4)nc3N)cccc2c1
[1]
  Activity: Toxic
[2]
  Ratio IC50: 8.9
[3]
  Activity: Non-Toxic
[4]
  AUC: 427.7 µg·h/mL
[5]
  AUC(0-t): 397 µg·h/mL
[6]
  IC50: 3.7 nM
[7]
  Activity: Non-Toxic
[8]
  IC50: 11500 nM
[9]
  Activity: Non-Toxic
[10]
  Activity: Non-Toxic
[11]
  AUC(0-t): 142 µg·h/mL
[12]
  Activity: Non-Toxic
[13]
  Activity: Non-Toxic
[14]
  Activity: Non-Toxic
[15]
  IC50: 5.9 nM
[16]
  IC50: 1050 nM
[17]
  IC50: 0.24 nM
[18]
  IC50: 0.31 nM
[19]
  AUC(0-inf): 184 µg·h/mL
[20]
  Activity: Non-Toxic
[21]
  Activity: Non-Toxic
[22]
  Activity: Non-Toxic
[23]
  Activity: Non-Toxic
[24]
  Activity: Non-Toxic
[25]
  EC50: 0.689 nM
  IC50: 1.3 nM
